According to paper PMC3040319 (Pharmaceutical Research, 2010):

Key:
[1] = test system: HEK-MOCK cells; assay: Cellular accumulation of platinum in HEK-MOCK cells; format: in vitro ADME, human; settings: 10 μM, 1 h
Summary of the method: (§1)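 HEK293 cells stably carrying full-length mouse Oct1 cDNA in pcDNA5/FRT, selected with hygromycin B; the human OCT1 line's construct is not described. Cells grown in DMEM H21 with 10% FBS at 37°C, 5% CO2. Exposed to 10 μM test compound in serum-free medium for 1 h, then washed 3× with ice-cold PBS. Digested in 70% nitric acid at 65°C for ≥2.5 h. Pt measured by ICP-MS, normalised to BCA protein.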

[2] = molecular target: T1, human OCT1 (Homo sapiens, UniProt O15245); assay: Cellular accumulation of platinum in HEK-hOCT1 cells; format: in vitro ADME; settings: 10 μM, 1 h
T1 sequence (O15245 1-554): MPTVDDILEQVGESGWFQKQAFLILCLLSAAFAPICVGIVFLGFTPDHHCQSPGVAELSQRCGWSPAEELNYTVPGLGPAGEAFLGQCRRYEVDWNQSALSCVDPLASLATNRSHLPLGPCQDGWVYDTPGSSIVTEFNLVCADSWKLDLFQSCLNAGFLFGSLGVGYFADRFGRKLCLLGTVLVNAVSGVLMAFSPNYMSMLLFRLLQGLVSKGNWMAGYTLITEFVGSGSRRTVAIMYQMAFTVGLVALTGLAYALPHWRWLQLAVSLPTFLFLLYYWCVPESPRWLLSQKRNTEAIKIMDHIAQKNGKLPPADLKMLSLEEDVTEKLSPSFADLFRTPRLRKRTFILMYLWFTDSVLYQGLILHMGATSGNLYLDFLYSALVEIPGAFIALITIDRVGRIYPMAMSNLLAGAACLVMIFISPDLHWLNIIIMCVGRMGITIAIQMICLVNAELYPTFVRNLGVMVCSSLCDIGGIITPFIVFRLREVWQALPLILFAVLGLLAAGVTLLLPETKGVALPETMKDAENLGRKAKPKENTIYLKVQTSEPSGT
Summary of the method: as §1

[3] = test system: Kim-1; assay: Renal Kim-1 mRNA by qRT-PCR in the CDPCP toxicity study; format: in vivo, mouse; settings: i.v. once weekly for 3 weeks
Summary of the method: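 Same weekly ×3 tail-vein regimen with saline controls; kidneys were harvested 24 h after the last dose. Kidney RNA was extracted with Trizol and DNase I-treated, then reverse-transcribed. Taqman qRT-PCR for Kim-1 used GAPDH as internal control: 95°C 20 s, then 40 cycles of 95°C 3 s and 60°C 30 s. Results expressed as fold over saline.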

**Q.** Which results are given for `[NH3+][Pt-2]([NH3+])([Cl])[n+]1ccccc1` (stereo not drawn) [CDPCP, cis-diammine(pyridine)chloroplatinum(II)]?
**A.** uptake of platinum [1]: 27.4 ± 7.43 pmol/mg protein/hr; uptake of platinum [2]: 852 ± 135 pmol/mg protein/hr; renal mRNA levels of Kim-1, fold over saline control ([3]; Oct1+/+ mice): 19.3 fold; renal mRNA levels of Kim-1, fold over saline control ([3]; Oct1-/- mice): 117 fold
